Assay results collected from several papers.
Protocols differ between the studies behind these lines.
Target: Mitogen-activated protein kinase kinase kinase 14 (MAP3K14, Homo sapiens, UniProt Q99558)

For `O=C(c1ccc(Nc2ncc(Cl)c(-c3ccc(Cl)s3)n2)cc1)N1CCC(N2CCCC2)CC1`, the remaining binding was 22% (binding; competition with immobilised ligand; 1 µM).
`CN(CCCC(F)(F)F)c1nccc(-c2cnn3ncccc23)n1` gave a remaining binding of 100% (binding; competition with immobilised ligand; 1 µM).
For `Cc1cnc(Nc2ccc(C(=O)N3CCC(N4CCCC4)CC3)cc2)nc1-c1cc2ccccc2s1`, the remaining binding was 100% (binding; competition with immobilised ligand; 1 µM).
`N[C@H]1CCN(c2nccc(-c3cnn4ncccc34)n2)C1` gave a remaining binding of 100% (binding; competition with immobilised ligand; 1 µM).
`c1ccc(N2CCN(Cc3nc4ccccc4[nH]3)CC2)nc1` has a remaining binding of 94% (binding; competition with immobilised ligand; 1 µM).
With `COc1cnc(Nc2cccc(S(N)(=O)=O)c2)nc1N1CCN(c2ccccc2)C(=O)C1` the remaining binding was 89% (binding; competition with immobilised ligand; 1 µM).
For `CN(C)c1ncc(F)c(-c2cnn3ncccc23)n1`, the remaining binding was 75% (binding; competition with immobilised ligand; 1 µM).
With `FC(F)(F)Oc1cccc(-c2cnc3ccc(-c4ccncc4)nn23)c1` the remaining binding was 37% (cell-free assay; competition with immobilised ligand; 5 µM).
For `Nc1cnc(N2CCc3cc(S(=O)(=O)Nc4c(F)cc(Cl)cc4F)cc(N4CCCC4=O)c32)nc1`, the remaining binding was 75% (cell-free assay; competition with immobilised ligand; 1 µM).
`COc1ncc2cc3ccccc3nc2c1C#N` gave a remaining binding of 76% (cell-free assay; competition with immobilised ligand; 5 µM).
`COc1ccnn2ncc(-c3ccnc(N(C)C)n3)c12` gave a remaining binding of 78% (binding; 1 µM).
`CCCCN(CCCC)C(=O)CN1C[C@@H](c2cc(OC)c3c(c2)OCO3)[C@H](C(=O)O)[C@H]1CC(C)(C)CCC` has a remaining binding of 100% (cell-free assay; competition with immobilised ligand; 1 µM).
The remaining binding of `CN(C)c1nccc(-c2cnn3ncccc23)n1` is reported as 74% (binding; competition with immobilised ligand; 1 µM).
The remaining binding of `O=C(NCC1CCOCC1)c1n[nH]cc1NC(=O)c1c(F)cccc1F` is reported as 79% (binding; competition with immobilised ligand; 1 µM).
The remaining binding of `O=C(NCc1ncc(C(F)(F)F)cc1Cl)c1ccc2c(c1)C1(CCS(=O)(=O)CC1)[C@@H](C1CC1)N2S(=O)(=O)c1ccc(F)cc1` is reported as 71% (cell-free assay; competition with immobilised ligand; 1 µM).
`F[C@@H]1CCN(c2nccc(-c3cnn4ncccc34)n2)C1` has a remaining binding of 100% (binding; 1 µM).
The remaining binding of `Cc1noc([C@H]2C[C@@H](c3ccc(C(F)(F)F)cc3)CN(C(=O)N3CCS(=O)(=O)C3)C2)n1` is reported as 91% (cell-free assay; competition with immobilised ligand; 1 µM).
The remaining binding of `C[C@@H](c1ccc(-n2cnc3c(N)ncnc32)cc1)N1CCc2nn(C)c(Cc3ccccc3)c2C1=O` is reported as 100% (binding; competition with immobilised ligand; 0.1 µM).
`CN(C)C(=O)Cn1cc(-c2nc(C3(c4ccc(-c5cnc(N)nc5)cc4)CC3)no2)cn1` has a remaining binding of 83% (cell-free assay; competition with immobilised ligand; 1 µM).
`C=CC(=O)N1CCC(C(=O)NCC(=O)N2CCN(c3nc(-c4cnc(N)nc4C(F)F)nc(N4CCOCC4)n3)CC2)CC1` has a remaining binding of 89% (binding; competition with immobilised ligand; 1 µM).
